Test results: ChEMBL document CHEMBL3865839, “Short Route to the Total Synthesis of Natural Muricadienin and Investigation of Its Cytotoxic Properties” (J Nat Prod, 2016)
Values belong to the molecule of their own block, whether it stands above or below them. Activity calls are given as the source filed them. No cut-off for these calls is given here.

Key:
[1] = Cytotoxicity against HEK293 cells assessed as reduction in cell viability after 24 hrs by MTT assay; assay type: functional, cell-based; conditions: Homo sapiens, HEK293, 24 h
Summary of the method: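 HEK293 (HPA Culture Collections) monolayers in DMEM with 10% FBS and 1% penicillin–streptomycin, 37 °C, humidified 5% CO2. Compound dissolved in DMSO, then diluted in culture medium. Antiproliferative read-out by MTT tetrazolium reduction to formazan. Etoposide run as positive control. IC50 determined.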

[2] = system: HEK293; experiment: Induction of apoptosis in HEK293 cells assessed as late apoptotic cells at 0.1 uM after 24 hrs by Annexin V/propidium iodide-dual staining based FACS analysis (reference value: 4.30%); assay type: functional, Homo sapiens
[3] = system: HEK293; experiment: Induction of apoptosis in HEK293 cells assessed as viable cells at 0.48 uM after 24 hrs by Annexin V/propidium iodide-dual staining based FACS analysis (reference value: 90.31%); assay type: functional; conditions: Homo sapiens, HEK293, 24 h; read-out: Activity
[4] = system: HEK293; experiment: Induction of apoptosis in HEK293 cells assessed as viable cells at 0.19 uM after 24 hrs by Annexin V/propidium iodide-dual staining based FACS analysis (reference value: 90.31%); assay type: functional; conditions: Homo sapiens, HEK293, 24 h; read-out: Activity
[5] = system: HEK293; experiment: Induction of apoptosis in HEK293 cells assessed as early apoptotic cells at 0.1 uM after 24 hrs by Annexin V/propidium iodide-dual staining based FACS analysis (reference value: 2.04%); assay type: functional, Homo sapiens
[6] = system: HEK293; experiment: Induction of apoptosis in HEK293 cells assessed as early apoptotic cells at 0.48 uM after 24 hrs by Annexin V/propidium iodide-dual staining based FACS analysis (reference value: 2.04%); assay type: functional, Homo sapiens
[7] = target: DNA topoisomerase 2-alpha (Homo sapiens) (UniProt P11388); experiment: Inhibition of human Top2alpha using pHOT as substrate assessed as suppression of relaxation of DNA supercoil at >1 uM after 30 mins administered prior to enzyme addition by ethidium bromide-based agarose gel electrophoresis
DNA topoisomerase 2-alpha (Homo sapiens), sequence (P11388 whole entry): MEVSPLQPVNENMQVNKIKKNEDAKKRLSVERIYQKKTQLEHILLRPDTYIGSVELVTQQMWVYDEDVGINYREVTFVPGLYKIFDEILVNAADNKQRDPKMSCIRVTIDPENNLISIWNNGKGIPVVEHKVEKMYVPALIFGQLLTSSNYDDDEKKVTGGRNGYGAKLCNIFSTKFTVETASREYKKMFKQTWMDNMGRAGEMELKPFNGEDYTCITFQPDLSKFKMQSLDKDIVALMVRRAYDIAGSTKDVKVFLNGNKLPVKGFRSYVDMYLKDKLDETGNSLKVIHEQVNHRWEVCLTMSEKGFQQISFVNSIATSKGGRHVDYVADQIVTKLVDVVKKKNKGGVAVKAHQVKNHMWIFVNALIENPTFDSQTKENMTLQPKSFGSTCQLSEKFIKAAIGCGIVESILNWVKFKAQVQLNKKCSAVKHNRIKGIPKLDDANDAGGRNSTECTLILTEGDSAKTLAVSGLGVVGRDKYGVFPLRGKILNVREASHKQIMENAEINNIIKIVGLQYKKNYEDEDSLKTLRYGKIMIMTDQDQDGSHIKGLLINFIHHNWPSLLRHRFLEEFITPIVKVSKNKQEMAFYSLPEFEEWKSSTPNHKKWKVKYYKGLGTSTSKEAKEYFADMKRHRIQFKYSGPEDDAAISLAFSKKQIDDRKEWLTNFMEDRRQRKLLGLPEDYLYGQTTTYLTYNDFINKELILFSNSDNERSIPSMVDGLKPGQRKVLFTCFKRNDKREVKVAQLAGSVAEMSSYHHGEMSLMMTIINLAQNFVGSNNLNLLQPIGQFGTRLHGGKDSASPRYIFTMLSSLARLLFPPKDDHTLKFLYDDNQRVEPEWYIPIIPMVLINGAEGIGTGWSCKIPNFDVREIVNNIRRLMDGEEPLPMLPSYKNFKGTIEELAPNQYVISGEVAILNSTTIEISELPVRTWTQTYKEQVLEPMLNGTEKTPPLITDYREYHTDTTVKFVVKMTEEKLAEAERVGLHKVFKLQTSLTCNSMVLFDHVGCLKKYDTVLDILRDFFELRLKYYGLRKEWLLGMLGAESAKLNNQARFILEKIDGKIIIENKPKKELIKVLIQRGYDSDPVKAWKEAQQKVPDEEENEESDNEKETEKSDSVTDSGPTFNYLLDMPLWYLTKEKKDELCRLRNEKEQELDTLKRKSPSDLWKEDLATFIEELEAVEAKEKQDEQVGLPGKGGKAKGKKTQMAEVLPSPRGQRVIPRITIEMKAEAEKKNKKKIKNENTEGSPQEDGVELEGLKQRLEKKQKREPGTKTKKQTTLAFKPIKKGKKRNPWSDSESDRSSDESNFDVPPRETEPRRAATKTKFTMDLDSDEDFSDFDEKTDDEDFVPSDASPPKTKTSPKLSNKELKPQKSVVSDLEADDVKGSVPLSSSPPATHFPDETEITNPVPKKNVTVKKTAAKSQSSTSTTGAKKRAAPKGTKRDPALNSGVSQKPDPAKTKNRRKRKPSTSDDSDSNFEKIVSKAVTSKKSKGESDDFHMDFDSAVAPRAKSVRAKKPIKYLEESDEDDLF

[8] = system: HEK293; experiment: Induction of apoptosis in HEK293 cells assessed as necrotic cells at 0.48 uM after 24 hrs by Annexin V/propidium iodide-dual staining based FACS analysis (reference value: 3.35%); assay type: functional, Homo sapiens
[9] = target: T1, DNA topoisomerase 1 (Homo sapiens) (UniProt P11387); experiment: Inhibition of human Top1 using pHOT as substrate assessed as suppression of relaxation of DNA supercoil at >50 uM after 30 mins by ethidium bromide-based agarose gel electrophoresis
T1 sequence (whole entry): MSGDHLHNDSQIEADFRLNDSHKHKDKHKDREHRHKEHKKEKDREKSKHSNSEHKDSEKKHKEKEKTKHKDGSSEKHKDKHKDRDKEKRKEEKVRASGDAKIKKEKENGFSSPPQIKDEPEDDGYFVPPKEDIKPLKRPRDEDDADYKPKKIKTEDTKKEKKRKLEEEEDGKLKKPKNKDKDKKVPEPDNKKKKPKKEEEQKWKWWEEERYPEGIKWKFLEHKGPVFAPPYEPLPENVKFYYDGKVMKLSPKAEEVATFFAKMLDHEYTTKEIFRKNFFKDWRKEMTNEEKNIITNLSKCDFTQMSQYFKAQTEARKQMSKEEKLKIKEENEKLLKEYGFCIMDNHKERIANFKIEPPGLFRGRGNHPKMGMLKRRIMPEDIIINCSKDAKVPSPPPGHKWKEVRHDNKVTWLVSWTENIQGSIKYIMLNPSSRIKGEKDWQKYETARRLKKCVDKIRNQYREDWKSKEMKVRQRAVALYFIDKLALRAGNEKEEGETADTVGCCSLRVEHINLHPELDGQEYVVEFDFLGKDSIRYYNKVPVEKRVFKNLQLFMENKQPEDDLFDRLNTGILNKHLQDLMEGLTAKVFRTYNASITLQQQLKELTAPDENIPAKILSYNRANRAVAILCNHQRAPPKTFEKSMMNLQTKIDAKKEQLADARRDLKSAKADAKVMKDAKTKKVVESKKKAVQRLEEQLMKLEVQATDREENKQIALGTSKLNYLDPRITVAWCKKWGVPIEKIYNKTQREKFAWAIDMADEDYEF

[10] = system: HEK293; experiment: Induction of apoptosis in HEK293 cells assessed as viable cells at 0.1 uM after 24 hrs by Annexin V/propidium iodide-dual staining based FACS analysis (reference value: 90.31%); assay type: functional; conditions: Homo sapiens, HEK293, 24 h; read-out: Activity
[11] = system: HEK293; experiment: Induction of apoptosis in HEK293 cells assessed as late apoptotic cells at 0.19 uM after 24 hrs by Annexin V/propidium iodide-dual staining based FACS analysis (reference value: 4.30%); assay type: functional, Homo sapiens
[12] = system: HEK293; experiment: Induction of apoptosis in HEK293 cells assessed as necrotic cells at 0.1 uM after 24 hrs by Annexin V/propidium iodide-dual staining based FACS analysis (reference value: 3.35%); assay type: functional, Homo sapiens
[13] = system: HEK293; experiment: Induction of apoptosis in HEK293 cells assessed as necrotic cells at 0.19 uM after 24 hrs by Annexin V/propidium iodide-dual staining based FACS analysis (reference value: 3.35%); assay type: functional, Homo sapiens
[14] = system: HEK293; experiment: Induction of apoptosis in HEK293 cells assessed as late apoptotic cells at 0.48 uM after 24 hrs by Annexin V/propidium iodide-dual staining based FACS analysis (reference value: 4.30%); assay type: functional, Homo sapiens
[15] = system: HEK293; experiment: Induction of apoptosis in HEK293 cells assessed as early apoptotic cells at 0.19 uM after 24 hrs by Annexin V/propidium iodide-dual staining based FACS analysis (reference value: 2.04%); assay type: functional, Homo sapiens
[16] = system: HEK293; experiment: Induction of apoptosis in HEK293 cells after 24 hrs by Annexin V/propidium iodide-dual staining based FACS analysis; assay type: functional, cell-based; conditions: Homo sapiens

SMILES: COc1cc([C@@H]2c3cc4c(cc3[C@@H](O[C@@H]3O[C@@H]5CO[C@@H](C)O[C@H]5[C@H](O)[C@H]3O)[C@H]3COC(=O)[C@H]23)OCO4)cc(OC)c1O [ETOPOSIDE]
IC50 [1]: 600 nM

inhibition [7]: Active | inhibition [9]: Active
SMILES: CCCCCCCCCCCC/C=C\CC/C=C\CCCCCCCCCCCCC1=C[C@H](C)OC1=O
Activity [2]: 8.09% | IC50 [1]: 390 nM | viability at 0.48 µM [3]: 48.6% | viability at 0.19 µM [4]: 67.5% | Activity [5]: 5.31% | Activity [6]: 16.14% | Activity [8]: 7.91% | viability at 0.1 µM [10]: 82.3% | Activity [11]: 15.3% | Activity [12]: 4.3% | Activity [13]: 6.7% | Activity [14]: 27.32% | Activity [15]: 10.49% | Activity [16]: Dose-dependent effect
